The subject of assay [1] is Penicillium digitatum. Kind of assay: Fungicidal activity against Penicillium digitatum assessed as inhibition of mycelium measured after 48 hr. Type of assay: functional, organism-based. An outline of the steps:
(§1)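 Poisoned-agar test on P. digitatum. Compounds in DMSO were mixed into molten agar at about 45–50 °C, at 1–50 μg/mL. Blank medium was the control. 5 mm plugs taken from the margins of actively growing mycelial colonies were placed at plate centres. Plates were run in triplicate at 26 °C in darkness. Colony diameter was read at 48 h; inhibition % = (control − treated diameter)/control diameter.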

Assay [2] concerns Penicillium digitatum. Kind of assay: Fungicidal activity against Penicillium digitatum assessed as inhibition of mycelium at 50 ug/ml measured after 48 hr. Format: functional. Summed up:
as §1

Assay [3] deals with T1, P450 sterol 14-alpha-demethylase (Penicillium digitatum, UniProt E3SW77).
T1 sequence (E3SW77 whole entry): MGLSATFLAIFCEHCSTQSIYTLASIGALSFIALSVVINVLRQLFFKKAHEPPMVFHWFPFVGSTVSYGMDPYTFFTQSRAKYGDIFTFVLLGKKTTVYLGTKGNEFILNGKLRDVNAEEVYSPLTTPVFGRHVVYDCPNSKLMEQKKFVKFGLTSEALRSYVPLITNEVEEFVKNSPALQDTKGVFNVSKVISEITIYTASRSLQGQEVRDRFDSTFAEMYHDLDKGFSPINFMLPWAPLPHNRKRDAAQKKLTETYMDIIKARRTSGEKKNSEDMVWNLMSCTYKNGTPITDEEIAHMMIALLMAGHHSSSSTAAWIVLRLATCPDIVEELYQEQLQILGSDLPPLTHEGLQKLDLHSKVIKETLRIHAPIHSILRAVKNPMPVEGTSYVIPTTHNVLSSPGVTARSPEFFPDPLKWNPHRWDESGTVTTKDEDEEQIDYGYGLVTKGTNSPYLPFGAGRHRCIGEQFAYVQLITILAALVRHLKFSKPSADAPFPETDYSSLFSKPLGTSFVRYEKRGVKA
Kind of assay: Binding affinity to Penicillium digitatum CYP51. An outline of the steps:
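Recombinant His-tagged P. digitatum CYP51 from E. coli BL21(DE3), Ni-NTA purified, in 100 mM PBS pH 7.2. Difference spectra at 350−500 nm were recorded 1 min after adding compound at room temperature, with DMSO below 0.5%. Kd came from a Hanes−Woolf plot of [I] versus [I]/ΔA, using Amax from the saturated absorbance shift.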

In assay [4] the test system is Penicillium digitatum. Put plainly: Fungicidal activity against Penicillium digitatum assessed as inhibition of mycelium at 25 ug/ml measured after 48 hr. Format: functional. An outline of the steps: as §1
The subject of assay [5] is Penicillium digitatum. Put plainly: Fungicidal activity against Penicillium digitatum assessed as inhibition of mycelium at 5 ug/ml measured after 48 hr. Format: functional. Summed up: as §1
The target in assay [6] is Penicillium digitatum. Put plainly: Antifungal activity against Penicillium digitatum assessed as growth inhibition.
Assay [7] deals with Penicillium digitatum. Put plainly: Fungicidal activity against Penicillium digitatum assessed as inhibition of mycelium at 1 ug/ml measured after 48 hr. Format: functional. An outline of the steps: as §1
The test system of assay [8] is Penicillium digitatum. Kind of assay: Fungicidal activity against Penicillium digitatum assessed as inhibition of mycelium at 10 ug/ml measured after 48 hr. Type of assay: functional. Summed up: as §1

In brackets after ≈: the same amount, converted by molar mass. A value given as a limit tells only on which side of the number the result lay.

As usually defined, the IC50 is the midpoint of a concentration-inhibition curve. What is called inhibition is the drop in the measured response relative to a control, in per cent. With `CC(=O)CC1c2cc(Cl)ccc2N=C(n2cncn2)N1C(C)C` (configuration not stated), the IC50 in the assay on Penicillium digitatum [1] was more than 50 µg/mL. Besides, the inhibition at 50 µg/mL with Penicillium digitatum [2] amounted to 17%.

What is called Kd is the concentration at which binding is half-saturated. As to `CC(=O)CC1c2cc(Cl)ccc2N=C(n2ccnc2)N1c1ccc(F)cc1` (configuration not stated), in assay [3], binding was put at a Kd of 2.4 µM. Moreover, the concentration for half-maximal inhibition (IC50) with Penicillium digitatum [1] is 7.12 µg/mL (≈ 18.6 µM); at Penicillium digitatum [6], 18.6 µM. The inhibition at 25 µg/mL in the assay on Penicillium digitatum [4] was determined as 100%. For the same compound, the inhibition at 50 µg/mL in the assay on Penicillium digitatum [2] amounted to 100%. For the same compound, in the assay on Penicillium digitatum [5], the inhibition at 5 µg/mL came to 21%. Further, the inhibition at 1 µg/mL in the assay on Penicillium digitatum [7] came to 9%. Also, in the assay with Penicillium digitatum [8], the inhibition at 10 µg/mL was 64%.

In the case of `CC(C)(C)C(=O)C(Oc1ccc(Cl)cc1)n1cncn1` (configuration not stated) [TRIADIMEFON], the inhibition at 25 µg/mL in the assay on Penicillium digitatum [4] was determined as 100%. Besides, in the assay with Penicillium digitatum [2], the inhibition at 50 µg/mL amounted to 100%. Besides, the inhibition at 5 µg/mL in the assay with Penicillium digitatum [5] is 27%. In addition, the inhibition at 1 µg/mL in the assay with Penicillium digitatum [7] worked out at 0%. In addition, the inhibition at 10 µg/mL in the assay with Penicillium digitatum [8] stood at 60%.

On to `CC(=O)CC1c2ccccc2N=C(n2cncn2)N1c1ccc(F)cc1` (configuration not stated), for which the 50% inhibitory concentration (IC50) in the assay on Penicillium digitatum [1] was more than 50 µg/mL. Moreover, in the assay with Penicillium digitatum [2], the inhibition at 50 µg/mL stood at 14%.

Consider `CC(=O)CC1c2ccccc2N=C(n2ccnc2)N1c1ccc(Cl)cc1` (configuration not stated), for which, in assay [3], the Kd was 2.91 µM. For the same compound, the IC50 in the assay with Penicillium digitatum [1] is 10.4 µg/mL (≈ 28.5 µM); at Penicillium digitatum [6], 28.5 µM. In the assay with Penicillium digitatum [4], the inhibition at 25 µg/mL stood at 100%. The inhibition at 50 µg/mL with Penicillium digitatum [2] was 100%. Further, in the assay with Penicillium digitatum [5], the inhibition at 5 µg/mL worked out at 14%. Besides, in the assay on Penicillium digitatum [7], the inhibition at 1 µg/mL is 0%. Further, the inhibition at 10 µg/mL with Penicillium digitatum [8] is 35%.

On to `CC(=O)CC1c2ccccc2N=C(n2cncn2)N1c1ccccc1` (configuration not stated), for which the IC50 in the assay with Penicillium digitatum [1] stood at 129 µg/mL (≈ 389 µM). In addition, the inhibition at 50 µg/mL in the assay on Penicillium digitatum [2] is 24%. Also, the inhibition at 5 µg/mL with Penicillium digitatum [5] was determined as 0%. In the assay on Penicillium digitatum [7], the inhibition at 1 µg/mL amounted to 0%. Also, the inhibition at 10 µg/mL in the assay on Penicillium digitatum [8] was 11%.

For `CC(=O)CC1c2ccccc2N=C(n2cncn2)N1C(C)C` (configuration not stated), the IC50 in the assay on Penicillium digitatum [1] is more than 50 µg/mL. Moreover, the inhibition at 50 µg/mL in the assay with Penicillium digitatum [2] turned out to be 10%.

As for `CC(=O)CC1c2cc(Cl)ccc2N=C(n2ccnc2)N1C(C)C` (configuration not stated), in the assay on Penicillium digitatum [1], the concentration for half-maximal inhibition (IC50) was 128 µg/mL (≈ 387 µM). Further, in the assay with Penicillium digitatum [2], the inhibition at 50 µg/mL was 30%. In the assay with Penicillium digitatum [5], the inhibition at 5 µg/mL is 8%. For the same compound, the inhibition at 1 µg/mL with Penicillium digitatum [7] was determined as 0%. For the same compound, the inhibition at 10 µg/mL with Penicillium digitatum [8] is 12%.

On to `CC(C)(C)C(=O)CC1c2ccccc2N=C(n2cncn2)N1c1ccccc1` (configuration not stated), for which the 50% inhibitory concentration (IC50) in the assay on Penicillium digitatum [1] came to 90 µg/mL (≈ 241 µM). Besides, in the assay on Penicillium digitatum [2], the inhibition at 50 µg/mL came to 35%. In addition, the inhibition at 5 µg/mL in the assay with Penicillium digitatum [5] turned out to be 8%. Moreover, in the assay on Penicillium digitatum [7], the inhibition at 1 µg/mL is 0%. Also, in the assay with Penicillium digitatum [8], the inhibition at 10 µg/mL is 15%.

`CC(=O)CC1c2ccccc2N=C(n2ccnc2)N1c1ccc(F)cc1` (configuration not stated): in assay [3], binding was characterised by a dissociation constant (Kd) of 0.976 µM. Besides, the IC50 in the assay with Penicillium digitatum [1] is 4.14 µg/mL (≈ 11.9 µM); at Penicillium digitatum [6], 11.9 µM. In the assay on Penicillium digitatum [4], the inhibition at 25 µg/mL is 100%. Also, in the assay with Penicillium digitatum [2], the inhibition at 50 µg/mL was found to be 100%. The inhibition at 5 µg/mL with Penicillium digitatum [5] stood at 52%. For the same compound, the inhibition at 1 µg/mL in the assay with Penicillium digitatum [7] came to 9%. Further, the inhibition at 10 µg/mL in the assay with Penicillium digitatum [8] worked out at 86%.

For the compound `CC(=O)CC1c2ccccc2N=C(n2cncn2)N1c1cccc(C)c1` (configuration not stated), in the assay on Penicillium digitatum [1], the IC50 came out at 60.1 µg/mL (≈ 174 µM). Besides, the inhibition at 50 µg/mL in the assay with Penicillium digitatum [2] is 44%. For the same compound, in the assay with Penicillium digitatum [5], the inhibition at 5 µg/mL was determined as 12%. Moreover, the inhibition at 1 µg/mL with Penicillium digitatum [7] stood at 0%. In the assay with Penicillium digitatum [8], the inhibition at 10 µg/mL was found to be 19%.

In the case of `CC(=O)CC1c2ccccc2N=C(n2ccnc2)N1C(C)C` (configuration not stated), in the assay on Penicillium digitatum [1], the IC50 is 126 µg/mL (≈ 425 µM). In the assay with Penicillium digitatum [2], the inhibition at 50 µg/mL amounted to 28%. Besides, the inhibition at 5 µg/mL in the assay with Penicillium digitatum [5] came out at 4%. In addition, the inhibition at 1 µg/mL in the assay with Penicillium digitatum [7] amounted to 0%. For the same compound, the inhibition at 10 µg/mL in the assay with Penicillium digitatum [8] is 15%.

Turning to `Cc1cccc(N2C(n3cncn3)=Nc3ccccc3C2CC(=O)C(C)(C)C)c1` (configuration not stated), in the assay with Penicillium digitatum [1], the IC50 worked out at 67.1 µg/mL (≈ 173 µM). The inhibition at 50 µg/mL in the assay with Penicillium digitatum [2] was 40%. For the same compound, the inhibition at 5 µg/mL in the assay with Penicillium digitatum [5] was determined as 8%. The inhibition at 1 µg/mL in the assay on Penicillium digitatum [7] is 0%. The inhibition at 10 µg/mL in the assay on Penicillium digitatum [8] came to 22%.

As to `CC(=O)CC1c2cc(Cl)ccc2N=C(n2cncn2)N1c1ccccc1` (configuration not stated), the concentration for half-maximal inhibition (IC50) with Penicillium digitatum [1] is more than 50 µg/mL. The inhibition at 50 µg/mL with Penicillium digitatum [2] is 8%.

The compound `CCCCN1C(n2ccnc2)=Nc2ccccc2C1CC(C)=O` (configuration not stated) gave a Kd in assay [3] of 13.3 µM. Also, the IC50 is 15.6 µg/mL (≈ 50.2 µM) with Penicillium digitatum [1] and 50.2 µM at Penicillium digitatum [6]. Further, in the assay with Penicillium digitatum [4], the inhibition at 25 µg/mL came to 57%. Further, the inhibition at 50 µg/mL in the assay on Penicillium digitatum [2] worked out at 100%. Moreover, the inhibition at 5 µg/mL in the assay with Penicillium digitatum [5] amounted to 14%. For the same compound, in the assay on Penicillium digitatum [7], the inhibition at 1 µg/mL is 5%. Further, the inhibition at 10 µg/mL with Penicillium digitatum [8] turned out to be 29%.

With `CC(=O)CC1c2ccccc2N=C(n2ccnc2)N1c1ccccc1` (configuration not stated), the IC50 in the assay on Penicillium digitatum [1] came to 5.06 µg/mL (≈ 15.3 µM). In addition, in the assay with Penicillium digitatum [2], the inhibition at 50 µg/mL came to 100%. For the same compound, the inhibition at 5 µg/mL in the assay on Penicillium digitatum [5] was 29%. Moreover, the inhibition at 1 µg/mL with Penicillium digitatum [7] turned out to be 8%. Besides, the inhibition at 10 µg/mL in the assay with Penicillium digitatum [8] worked out at 61%.

As to `CC(=O)CC1c2ccccc2N=C(n2cncn2)N1c1ccc(Cl)cc1` (configuration not stated), the IC50 in the assay with Penicillium digitatum [1] is more than 50 µg/mL. Further, the inhibition at 50 µg/mL with Penicillium digitatum [2] is 10%.

For the origin of these results see ChEMBL document CHEMBL3046149, “Synthesis, fungicidal activity, and sterol 14α-demethylase binding interaction of 2-azolyl-3,4-dihydroquinazolines on Penicillium digitatum” (J Agric Food Chem, 2013).
